Laboratory results published in ChEMBL document CHEMBL4616602, “Design and biological evaluation of tetrahydropyridine derivatives as novel human GPR119 agonists” (Bioorg Med Chem Lett, 2020).
Converted amounts (≈) assume the structure as drawn. The source made the active and inactive calls. The rule behind the calls is not given here.

Columns and labels:
[1] = target: T1, Glucose-dependent insulinotropic receptor (Homo sapiens) (UniProt Q8TDV5); experiment: Agonist activity at GPR119 (unknown origin) assessed as increase in cAMP level at 10 uM by cAMP HTRF assay relative to oleoylethanolamide; assay type: functional
T1 sequence (whole entry): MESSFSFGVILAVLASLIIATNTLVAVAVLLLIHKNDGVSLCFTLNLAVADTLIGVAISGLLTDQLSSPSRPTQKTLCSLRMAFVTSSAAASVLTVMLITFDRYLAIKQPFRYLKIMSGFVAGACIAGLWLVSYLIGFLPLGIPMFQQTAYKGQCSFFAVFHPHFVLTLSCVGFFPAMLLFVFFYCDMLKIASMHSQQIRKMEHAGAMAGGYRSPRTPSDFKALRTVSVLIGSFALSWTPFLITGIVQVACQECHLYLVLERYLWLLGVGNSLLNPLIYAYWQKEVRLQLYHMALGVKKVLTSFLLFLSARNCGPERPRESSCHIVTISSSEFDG
How it was run: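 Cell-based GPR119 agonism at a single 10 μM concentration. Response is expressed as percent of the maximal efficacy of the reference agonist oleoylethanolamide (OEA). Values are means.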

[2] = target: T2, Glucose-dependent insulinotropic receptor (Homo sapiens, UniProt Q8TDV5); experiment: Agonist activity at GPR119 (unknown origin) assessed as increase in cAMP level by cAMP HTRF assay; assay type: functional
T2 sequence (Q8TDV5 whole entry): T1 sequence (whole entry)
How it was run: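 Cell-based GPR119 agonist assay with a top test concentration of 10 μM. EC50 values are reported as means.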

Mus musculus [3] = experiment: Hypoglycemic activity in C57BL/6 mouse assessed as reduction in blood glucose AUC at 100 mg/kg, po measured after 2 hrs by glucose challenge by OGTT relative to control; assay type: functional; parameters: scale not given: the % may be the effect or the level left
How it was run: (§1)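 Normal male C57BL/6J mice received vehicle or compound at 20, 50 or 100 mg/kg, then a glucose challenge of 2 g/kg (10 ml/kg). Blood glucose was followed over 0–120 min and AUC0–120 min calculated. Mean ± SD, n=6, versus vehicle group.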

Mus musculus [4] = experiment: Hypoglycemic activity in C57BL/6 mouse assessed as reduction in blood glucose AUC at 20 and 50 mg/kg, po measured immediately by glucose challenge by OGTT relative to control; assay type: functional; parameters: scale not given: the % may be the effect or the level left; how it was run: as §1
Mus musculus [5] = experiment: Hypoglycemic activity in C57BL/6 mouse assessed as reduction in blood glucose AUC at 20 and 50 mg/kg, po measured after 2 hrs by glucose challenge by OGTT relative to control; assay type: functional; parameters: scale not given: the % may be the effect or the level left; how it was run: as §1
Mus musculus [6] = experiment: Hypoglycemic activity in C57BL/6 mouse […] model assessed as reduction in blood glucose AUC at 20 mg/kg, po administered for 28 days and measured after 2 hrs on day 28 by glucose challenge by OGTT relative to control; assay type: functional; parameters: scale not given: the % may be the effect or the level left
How it was run: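 Diet-induced obese mice were dosed with 20 mg/kg repeatedly for 28 days. On day 28 an OGTT (2 g/kg glucose) was run with blood glucose tracked over 0–120 min and AUC0–120 min derived. Fasting glucose was also taken at day 28. Mean ± SD, n=6, versus vehicle.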

[7] = Toxicity in C57BL/6 mouse […] model assessed as reduction in food intake at 20 mg/kg, po observed for 4 weeks; assay type: organism-based; conditions: in vivo, 672 h
How it was run: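 Diet-induced obese mice were treated at 20 mg/kg for 4 weeks, and average food intake was recorded over the treatment period. Mean ± SD, n=6, compared with vehicle.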

Mus musculus [8] = experiment: Antidiabetic activity in C57BL/6 mouse […] model assessed as reduction in body weight gain at 20 mg/kg, po administered for 4 weeks and measured on day 28; assay type: functional, organism-based
How it was run: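 Diet-induced obese mice were given 20 mg/kg for 4 weeks, with body weight recorded through day 28. Mean ± SD, n=6, versus vehicle group.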

[9] = Solubility of compound; assay type: physicochemical
How it was run: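 Aqueous solubility (logS and mg/ml) was calculated in silico, not measured experimentally.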

Structure (SMILES) | Emax [1] | EC50 [2] | further results
CCc1ccc(N2CC=C(c3nc(COc4ccc(S(C)(=O)=O)cc4)cs3)CC2)nc1 | 71.5% | – | –
CCc1ccc(N2CC=C(c3nc(COc4ccc(-n5cnnn5)cc4)cs3)CC2)nc1 | 78.5% | – | –
CCc1ccc(N2CC=C(c3nc(COc4ccc(-n5cnnn5)cc4F)cs3)CC2)nc1 | 89.6% | – | –
CCc1cnc(N2CC=C(c3nc(COc4ccc(-n5cnnn5)cc4Cl)cs3)CC2)nc1 | 109% | 10.2 nM | Activity (Mus musculus [3]): 12.11%
CC(C)(C)OC(=O)N1CC=C(c2nc(CNc3ccc(Cl)c(I)c3)cs2)CC1 | 5.25% | – | –
CCc1cnc(N2CCC(c3nc(COc4ccc(-n5cnnn5)cc4)cs3)CC2)nc1 [MBX-2982] | 113% | 3.9 nM | Activity (Mus musculus [3]): 29.22%; Activity (Mus musculus [4]): 18.47%; Activity (Mus musculus [5]): 26.72%; Activity (Mus musculus [6]): 23.61%; Activity [7]: Non-Toxic; Activity (Mus musculus [8]): Active; solubility [9]: 37 µg/mL (≈ 82.5 µM)
CC(C)(C)OC(=O)N1CC=C(c2nc(COc3ccc(C4CCCCC4)cc3)cs2)CC1 | 19.7% | – | –
CC(C)(C)OC(=O)N1CC=C(c2nc(CNc3ccc(S(C)(=O)=O)cc3)cs2)CC1 | 26% | – | –
CC(C)(C)OC(=O)N1CC=C(c2nc(COc3ccc(-n4cnnn4)cc3Cl)cs2)CC1 | 94.4% | 107 nM | –
CC(C)(C)OC(=O)N1CC=C(c2nc(COc3ccc(-n4cnnn4)cc3)cs2)CC1 | 95.4% | 113 nM | –
CC(C)(C)OC(=O)N1CC=C(c2nc(CNc3ccc(-n4cnnn4)cc3)cs2)CC1 | 35.5% | – | –
COC(=O)c1sccc1NCc1csc(C2=CCN(C(=O)OC(C)(C)C)CC2)n1 | 13% | – | –
CCc1cnc(N2CC=C(c3nc(COc4ccc(-n5cnnn5)cc4F)cs3)CC2)nc1 | 115% | 8.8 nM | Activity (Mus musculus [3]): 26.81%; Activity (Mus musculus [4]): 1.2%; Activity (Mus musculus [5]): 14.16%
CCCCCCCC/C=C\CCCCCCCC(=O)NCCO [OLEOYLETHANOLAMIDE] | – | 930 nM | –
CC(C)(C)OC(=O)N1CC=C(c2nc(CNc3cc(C(F)(F)F)cc(C(F)(F)F)c3)cs2)CC1 | -2.16% | – | –
CCc1cnc(N2CC=C(c3nc(COc4ccc(S(C)(=O)=O)cc4)cs3)CC2)nc1 | 105% | 70.5 nM | –
CCc1ccc(N2CC=C(c3nc(COc4ccc(-n5cnnn5)cc4Cl)cs3)CC2)nc1 | 72.7% | – | –
CCc1cnc(N2CC=C(c3nc(COc4ccc(-n5cnnn5)cc4)cs3)CC2)nc1 | 110% | 4.9 nM | Activity (Mus musculus [3]): 35.05%; Activity (Mus musculus [4]): 20.11%; Activity (Mus musculus [5]): 26.77%; Activity (Mus musculus [6]): 34.8%; Activity [7]: Non-Toxic; Activity (Mus musculus [8]): Active; solubility [9]: 56 µg/mL (≈ 125 µM)

More lines, main results first:

Emax [1] | EC50 [2] | Structure (SMILES) | further results
1.7% | – | CC(C)(C)OC(=O)N1CC=C(c2nc(COc3ccc(C(C)(C)C)cc3C(C)(C)C)cs2)CC1 | –
7.04% | – | CC(C)(C)OC(=O)N1CC=C(c2nc(COc3ccc(OC(F)(F)F)cc3)cs2)CC1 | –
-7.44% | – | COc1ccc(NCc2csc(C3=CCN(C(=O)OC(C)(C)C)CC3)n2)c(OC)c1 | –
-14.2% | – | COc1ccc(Br)cc1OCc1csc(C2=CCN(C(=O)OC(C)(C)C)CC2)n1 | –
-6.25% | – | COc1ccc(NCc2csc(C3=CCN(C(=O)OC(C)(C)C)CC3)n2)cc1OC | –
8.4% | – | COc1ccc(-n2cnnn2)cc1OCc1csc(C2=CCN(C(=O)OC(C)(C)C)CC2)n1 | –
11.5% | – | CC(C)(C)OC(=O)N1CC=C(c2nc(COc3ccc4c(c3)OCO4)cs2)CC1 | –
-2.17% | – | CC(C)(C)OC(=O)N1CC=C(c2nc(COc3cccc(-n4cnnn4)c3)cs2)CC1 | –
-7.34% | – | CC(C)(C)OC(=O)N1CC=C(c2nc(COc3ccc(Cl)cc3)cs2)CC1 | –
-5.65% | – | COc1ccc(C(C)=O)cc1OCc1csc(C2=CCN(C(=O)OC(C)(C)C)CC2)n1 | –
62.5% | – | CCCC(=O)c1ccc(OCc2csc(C3=CCN(C(=O)OC(C)(C)C)CC3)n2)cc1 | –
78% | 678 nM | CC(C)(C)OC(=O)N1CC=C(c2nc(COc3ccc(S(C)(=O)=O)cc3)cs2)CC1 | –
10.7% | – | COc1ccc(OCc2csc(C3=CCN(C(=O)OC(C)(C)C)CC3)n2)cc1OC | –
105% | 108 nM | CC(C)(C)OC(=O)N1CC=C(c2nc(COc3ccc(-n4cnnn4)cc3F)cs2)CC1 | –
